The results in this text go back to ChEMBL document CHEMBL3393058 (Eur J Med Chem, 2014).

Data set [1] in a line: Solubility in buffer assessed as light scattering. The data set is classed as physicochemical. In outline:
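Light scattering of compounds in phosphatase assay buffer was measured by nephelometry against a buffer blank, across the concentration range used for IC50 determination.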

Data set [2] deals with HEK293. In words: Cytotoxicity against human HEK293 cells expressing human PRL-3 at 50 to 75 uM after 16 hrs by MTT assay. The note with it: hek293, 16 h. It is filed as cell-based. An outline of the steps:
(§1)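 Tetracycline-induced stable HEK293 Flp-In T-REx lines (PRL-1, PRL-2, PRL-3 or empty vector) were seeded at 10000 cells/well. After 24 h, compound or DMSO was added for 16 h. MTT was then added in fresh medium for 4 h at 37 °C, formazan dissolved in DMSO, and A570 read. Data were normalized to DMSO vehicle, run in triplicate in ≥2 independent experiments, with two-sided t-test versus vehicle.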
Background: Formazan colour is commonly taken as a measure of viable cells.

The subject of data set [3] is HEK293. In words: Cytotoxicity against human HEK293 cells expressing human PRL-1 at 50 to 75 uM after 16 hrs by MTT assay. It is filed as cell-based. To be noted: hek293, 16 h. In outline: as §1
The test system of data set [4] is HEK293. In words: Cytotoxicity against human HEK293 cells expressing human PRL-2 at 50 to 75 uM after 16 hrs by MTT assay. The data set is classed as cell-based. The note with it: hek293, 16 h. An outline of the steps: as §1
In data set [5] the test system is HEK293. In words: Inhibition of cell proliferation of human HEK293 cells expressing human PRL-3 at 20 uM after 1 to 9 days by MTT assay. It is filed as functional, cell-based. In outline: (§2)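 Stable HEK293 lines (PRL-3 or empty vector) were seeded at 1500 cells/well in tetracycline-containing growth medium. Compound or DMSO vehicle was added immediately after seeding. On each indicated day, MTT was added for 4 h at 37 °C, formazan dissolved in DMSO, and absorbance read at 570 nm, in triplicate.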

In data set [6] the test system is HEK293. In words: Inhibition of cell proliferation of human HEK293 cells expressing empty vector at 20 uM after 1 to 9 days by MTT assay. The data set is classed as cell-based. To be noted: hek293, 20 µM. An outline of the steps:
as §2

The species entered for data set [7] is Homo sapiens. In words: Selectivity index, 1 - (inhibition of PRL3/inhibition of VHR) at 50 uM.
The species entered for data set [8] is Homo sapiens. In words: Selectivity index, 1 - (inhibition of PRL3/inhibition of PTP1B) at 50 uM.
The species named for data set [9] is Homo sapiens. In words: Selectivity index, 1 - (inhibition of PRL3/inhibition of TCPTP) at 50 uM.
Data set [10] concerns HEK293. In words: Effect on cell proliferation of human HEK293 cells expressing human PRL-3 at 50 uM after 1 to 9 days by MTT assay. The data set is classed as functional, cell-based. In outline:
as §2

The test system of data set [11] is HEK293. In words: Effect on cell proliferation of human HEK293 cells expressing empty vector at 50 uM after 1 to 9 days by MTT assay. It is filed as cell-based. To be noted: hek293, 50 µM. In outline:
as §2

A short description of data set [12]: Drug localization in plasma membrane of HEK293 cells transfected with mKate-PRL-3 at 50 uM incubated for 30 mins by confocal microscopy. The data set is classed as ADME. The note with it: human, hek293, 0.5 h. An outline of the steps:
(§3)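 HEK293 cells were transfected with 0.1 μg mKate-PRL-3 18 h before imaging. Confocal imaging used a 63× oil objective, with mKate excited at 561 nm and compound at 405 nm.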

Data set [13] can be described thus: Drug localization in inner membrane compartments of HEK293 cells transfected with mKate-PRL-3 at 50 uM incubated for 30 mins by confocal microscopy. It is filed as ADME. To be noted: human, hek293, 0.5 h. In outline:
as §3

Data set [14] concerns the target T1, Protein tyrosine phosphatase type IVA 3 (Homo sapiens, UniProt O75365). The note with it: HEK293, 75 uM.
The target of data set [15] is T1, Protein tyrosine phosphatase type IVA 3. To be noted: HEK293, 50 uM.
Data set [16] has the same target. To be noted: HEK293, 12 uM.
For data set [17] the target is unchanged. The note with it: HEK293, 50 uM. The source holds these as a separate data set.
The target is the same in data set [18]. The note with it: HEK293, 35 uM.
Data set [19] shares this target. To be noted: HEK293, 25 uM.
The target is the same in data set [20]. The note with it: HEK293, 12 uM. This is another data set of the same source.
The target in data set [21] is T2, Protein tyrosine phosphatase type IVA 2 (Homo sapiens) (UniProt Q12974).
T2 sequence (whole entry): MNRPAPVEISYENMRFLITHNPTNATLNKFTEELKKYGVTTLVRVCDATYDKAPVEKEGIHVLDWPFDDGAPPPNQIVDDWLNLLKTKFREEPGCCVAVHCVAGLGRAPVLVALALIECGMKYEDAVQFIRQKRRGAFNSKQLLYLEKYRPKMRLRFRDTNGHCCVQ
The note with it: HEK293, 50 uM.

The target of data set [22] is T3, Protein tyrosine phosphatase type IVA 1 (Homo sapiens) (UniProt Q93096).
T3 sequence (whole entry): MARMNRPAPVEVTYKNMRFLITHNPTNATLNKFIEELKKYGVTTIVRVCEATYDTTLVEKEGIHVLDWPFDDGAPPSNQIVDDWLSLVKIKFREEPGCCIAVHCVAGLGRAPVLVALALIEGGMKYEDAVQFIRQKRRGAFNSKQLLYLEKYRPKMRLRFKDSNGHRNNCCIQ
To be noted: HEK293, 50 uM.

Data set [23] concerns HEK293. In words: Cytotoxicity against human HEK293 cells expressing empty vector at 75 uM after 16 hrs by MTT assay. It is filed as cell-based. The note with it: hek293, 16 h. In outline:
as §1

Data set [24] has as its target T1, Protein tyrosine phosphatase type IVA 3. In words: Inhibition of PRL3 (unknown origin) using DiFMUP as fluorogenic phosphate substrate assessed as DiFMUP dephosphorylation. To be noted: for pIC50: read-out: IC50.
The target of data set [25] is T4, Protein tyrosine phosphatase type IVA 2 (Homo sapiens, UniProt Q12974).
T4 sequence (Q12974 whole entry): T2 sequence (whole entry)
In words: Inhibition of PRL2 (unknown origin) using DiFMUP as fluorogenic phosphate substrate assessed as DiFMUP dephosphorylation. The note with it: for pIC50: read-out: IC50.

The target of data set [26] is T5, Protein tyrosine phosphatase type IVA 1 (Homo sapiens, UniProt Q93096).
T5 sequence (Q93096 whole entry): T3 sequence (whole entry)
In words: Inhibition of PRL1 (unknown origin) using DiFMUP as fluorogenic phosphate substrate assessed as DiFMUP dephosphorylation. To be noted: for pIC50: read-out: IC50.

pIC50: −log10 of the molar value. Converted amounts (≈) assume the structure as drawn. The source made the active and inactive calls. The rule behind the calls is not given here.

For orientation: solubility (kinetic) means solubility judged after dilution from a stock solution rather than from solid. By pIC50 is commonly meant the IC50 on a negative log10 scale, so that one unit is a factor of ten.

T1 sequence (O75365 whole entry): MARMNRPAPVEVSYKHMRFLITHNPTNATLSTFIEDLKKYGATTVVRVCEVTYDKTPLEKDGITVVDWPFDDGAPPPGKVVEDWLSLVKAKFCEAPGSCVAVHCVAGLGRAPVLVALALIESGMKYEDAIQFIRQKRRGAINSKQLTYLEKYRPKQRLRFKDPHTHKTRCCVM

Turning to `Nc1c[nH]c(=O)c2cc(-c3ccccc3)sc12`, the solubility result in data set [1] was “soluble”. The Activity entry was “Non-toxic” in data set [2], “Non-toxic” in [3], “Non-toxic” in data set [4] and “Toxic” in data set [6]. In addition, the inhibition entry in [5] was “Active”.
In the case of `O=C(O)c1ccc[n+]2c([O-])c(-c3ccccc3)sc12`, the solubility entry in [1] was “soluble”. The Activity entry in data set [2], in data set [3] and in data set [4] was “Non-toxic” each time. Besides, the Selectivity index came to 0.25 in data set [7], 0.25 in data set [8] and 0.1 in data set [9].
With `C=CCOC(=O)/C(C#N)=C/c1cc(Br)c(O)c(OC)c1`, the solubility (kinetic) in data set [1] was 138 µM (≈ 46.7 µg/mL). For the same compound, the Activity entry in data set [2], in [3], in data set [4] and in [11] was “Non-toxic” each time. The result in data set [10] was inactive. Further, the Drug uptake entry in data set [12] is given as “Active”; in [13], “Not Active”. Besides, the inhibition result in data set [14], in data set [15], in data set [17], in data set [18], in data set [19] and in data set [21] was “Active” each time. Moreover, the inhibition entry in [22] was “Active”. Also, the inhibition entry in data set [16] and in [20] was “inactive” throughout.
For `C=CCOC(=O)/C(C#N)=C/c1ccc(O)c(Br)c1`, the solubility (kinetic) in data set [1] worked out at 311 µM (≈ 95.8 µg/mL). The Activity result is on record as “Non-toxic” in data set [2], “Non-toxic” in data set [3], “Non-toxic” in [4] and “Toxic” in data set [23].
For `COc1cc(/C=C(\C#N)C(=O)OC(C)C)cc(Br)c1O`, the results for the negative-log IC50 (pIC50) in [24], in [25] and in data set [26] were 4.16, 4.16 and 4.25, respectively. Further, the solubility (kinetic) in data set [1] was found to be 144 µM (≈ 49 µg/mL). Besides, the Activity result in data set [2], in [3] and in data set [4] was “Non-toxic” each time. In addition, the figures for the Selectivity index in data set [7], in data set [8] and in data set [9] were 0.24, 0.08 and -0.29, respectively.
On to `CCOC(=O)/C(C#N)=C/c1cc(Br)c(O)c(Br)c1`, for which the figures for the negative-log IC50 (pIC50) in data set [24], in [25] and in data set [26] were 3.96, 3.96 and 4.05, respectively. In addition, in [1], the solubility entry is listed as “soluble”. For the same compound, the Activity result in data set [2], in data set [3] and in [4] was “Toxic” throughout. The results for the Selectivity index in data set [7], in data set [8] and in data set [9] were 0.44, 0.48 and 0.24, respectively.
As for `C=CCOC(=O)/C(C#N)=C/c1ccc(OC)cc1`, the IC50 result in data set [24], in [25] and in data set [26] was “Not Active” throughout.
In the case of `COC(=O)/C(C#N)=C/c1ccc(O)c(Br)c1`, the Drug uptake entry in [12] and in [13] was “Active” throughout.
With `O=C1NC(=S)S/C1=C/c1ccc(-c2ccccc2C(=O)O)o1`, the pIC50 in data set [24] was 4.28. The solubility (kinetic) in data set [1] came to 335 µM (≈ 111 µg/mL). Moreover, the Activity entry in data set [2] is on record as “Non-toxic”. For the same compound, the inhibition entry in data set [14] is “inactive”. Also, the values for the Selectivity index in data set [7], in data set [8] and in data set [9] were 0.54, 0.34 and 0.22, respectively.
